Source: ChEMBL document CHEMBL5058577, “EUbOPEN Chemogenomics Library 2 (Multiplex)” (2022)

Tested on: Fibroblast
Test: Multiplex assay against human fibroblast
Assay type: toxicity, cell-based
Outline: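 Compound was added to live cells that had been stained at seeding with Hoechst33342, BioTracker Green Microtubule Cytoskeleton Dye, MitoTracker Red and Annexin V Alexa Fluor 680, and imaging followed on a CQ1 microscope at 37°C and 5% CO2. CellPathfinder machine-learning gating divided cells into Hoechst high-intensity objects or normal cells, normal cells into healthy, pyknosed or fragmented nuclei, and pyknosed cells into mitotic or apoptotic. Tubulin, mitochondrial-mass and membrane-permeability phenotypes are per cents of healthy-nucleus cells.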

[1] = 12 h, 1 µM, compound concentration 1 uM, replicate 1
[2] = 12 h, 1 µM, compound concentration 1 uM, replicate 2
[3] = 12 h, 10 µM, compound concentration 10 uM, replicate 1
[4] = 12 h, 10 µM, compound concentration 10 uM, replicate 2
[5] = 24 h, 1 µM, compound concentration 1 uM, replicate 1
[6] = 24 h, 1 µM, compound concentration 1 uM, replicate 2
[7] = 24 h, 10 µM, compound concentration 10 uM, replicate 1
[8] = 24 h, 10 µM, compound concentration 10 uM, replicate 2
[9] = 48 h, 1 µM, compound concentration 1 uM, replicate 1
[10] = 48 h, 1 µM, compound concentration 1 uM, replicate 2
[11] = 48 h, 10 µM, compound concentration 10 uM, replicate 1
[12] = 48 h, 10 µM, compound concentration 10 uM, replicate 2

CC[C@@H](C)Nc1nc(C)nc2c(-c3ccc(OC)nc3C)c(C)nn12 [PEXACERFONT]
Population Apoptotic (%) [1]: 40% | Population Fragmented Nuclei (%) [1]: 12% | Population Healthy Nuclei (%) [1]: 66% | Population Hoechst High Intensity Objects (%) [1]: 1% | Population Membrane Permeable-Phenotype (%) [1]: 2% | Population Mitochondria Different-Phenotype (%) [1]: 4% | Population Mitotic Cells (%) [1]: 60% | Population Normal (%) [1]: 98% | Population Pyknosed Nuclei (%) [1]: 20% | Population Tubulin-Different-Phenotype (%) [1]: 35% | Total Cell Count [1]: 147 | Population Apoptotic (%) [2]: 25% | Population Fragmented Nuclei (%) [2]: 32% | Population Healthy Nuclei (%) [2]: 44% | Population Hoechst High Intensity Objects (%) [2]: 2% | Population Membrane Permeable-Phenotype (%) [2]: 15% | Population Mitotic Cells (%) [2]: 75% | Population Normal (%) [2]: 97% | Population Pyknosed Nuclei (%) [2]: 24% | Population Tubulin-Different-Phenotype (%) [2]: 65% | Total Cell Count [2]: 103 | Population Apoptotic (%) [3]: 43% | Population Fragmented Nuclei (%) [3]: 15% | Population Healthy Nuclei (%) [3]: 55% | Population Hoechst High Intensity Objects (%) [3]: 2% | Population Membrane Permeable-Phenotype (%) [3]: 0% | Population Mitochondria Different-Phenotype (%) [3]: 19% | Population Mitotic Cells (%) [3]: 56% | Population Normal (%) [3]: 97% | Population Pyknosed Nuclei (%) [3]: 29% | Population Tubulin-Different-Phenotype (%) [3]: 62% | Total Cell Count [3]: 143 | Population Apoptotic (%) [4]: 38% | Population Fragmented Nuclei (%) [4]: 21% | Population Healthy Nuclei (%) [4]: 40% | Population Hoechst High Intensity Objects (%) [4]: 8% | Population Membrane Permeable-Phenotype (%) [4]: 7% | Population Mitochondria Different-Phenotype (%) [4]: 9% | Population Mitotic Cells (%) [4]: 61% | Population Normal (%) [4]: 91% | Population Pyknosed Nuclei (%) [4]: 38% | Population Tubulin-Different-Phenotype (%) [4]: 68% | Total Cell Count [4]: 147 | Population Apoptotic (%) [5]: 52% | Population Fragmented Nuclei (%) [5]: 16% | Population Healthy Nuclei (%) [5]: 70% | Population Hoechst High Intensity Objects (%) [5]: 1% | Population Membrane Permeable-Phenotype (%) [5]: 0% | Population Mitochondria Different-Phenotype (%) [5]: 3% | Population Mitotic Cells (%) [5]: 47% | Population Normal (%) [5]: 98% | Population Pyknosed Nuclei (%) [5]: 13% | Population Tubulin-Different-Phenotype (%) [5]: 38% | Total Cell Count [5]: 157 | Population Apoptotic (%) [6]: 47% | Population Fragmented Nuclei (%) [6]: 35% | Population Healthy Nuclei (%) [6]: 42% | Population Hoechst High Intensity Objects (%) [6]: 3% | Population Membrane Permeable-Phenotype (%) [6]: 20% | Population Mitochondria Different-Phenotype (%) [6]: 2% | Population Mitotic Cells (%) [6]: 52% | Population Normal (%) [6]: 96% | Population Pyknosed Nuclei (%) [6]: 22% | Population Tubulin-Different-Phenotype (%) [6]: 61% | Total Cell Count [6]: 108 | Population Apoptotic (%) [7]: 37% | Population Fragmented Nuclei (%) [7]: 16% | Population Healthy Nuclei (%) [7]: 56% | Population Hoechst High Intensity Objects (%) [7]: 1% | Population Membrane Permeable-Phenotype (%) [7]: 2% | Population Mitochondria Different-Phenotype (%) [7]: 10% | Population Mitotic Cells (%) [7]: 62% | Population Normal (%) [7]: 98% | Population Pyknosed Nuclei (%) [7]: 27% | Population Tubulin-Different-Phenotype (%) [7]: 68% | Total Cell Count [7]: 139 | Population Apoptotic (%) [8]: 38% | Population Fragmented Nuclei (%) [8]: 18% | Population Healthy Nuclei (%) [8]: 47% | Population Hoechst High Intensity Objects (%) [8]: 7% | Population Membrane Permeable-Phenotype (%) [8]: 20% | Population Mitochondria Different-Phenotype (%) [8]: 6% | Population Mitotic Cells (%) [8]: 61% | Population Normal (%) [8]: 92% | Population Pyknosed Nuclei (%) [8]: 33% | Population Tubulin-Different-Phenotype (%) [8]: 76% | Total Cell Count [8]: 143 | Population Apoptotic (%) [9]: 54% | Population Fragmented Nuclei (%) [9]: 15% | Population Healthy Nuclei (%) [9]: 69% | Population Hoechst High Intensity Objects (%) [9]: 8% | Population Membrane Permeable-Phenotype (%) [9]: 1% | Population Mitochondria Different-Phenotype (%) [9]: 0% | Population Mitotic Cells (%) [9]: 45% | Population Normal (%) [9]: 91% | Population Pyknosed Nuclei (%) [9]: 15% | Population Tubulin-Different-Phenotype (%) [9]: 30% | Total Cell Count [9]: 160 | Population Apoptotic (%) [10]: 25% | Population Fragmented Nuclei (%) [10]: 40% | Population Healthy Nuclei (%) [10]: 45% | Population Hoechst High Intensity Objects (%) [10]: 1% | Population Membrane Permeable-Phenotype (%) [10]: 26% | Population Mitochondria Different-Phenotype (%) [10]: 4% | Population Mitotic Cells (%) [10]: 75% | Population Normal (%) [10]: 98% | Population Pyknosed Nuclei (%) [10]: 14% | Population Tubulin-Different-Phenotype (%) [10]: 52% | Total Cell Count [10]: 113 | Population Apoptotic (%) [11]: 87% | Population Fragmented Nuclei (%) [11]: 23% | Population Healthy Nuclei (%) [11]: 53% | Population Hoechst High Intensity Objects (%) [11]: 3% | Population Membrane Permeable-Phenotype (%) [11]: 0% | Population Mitochondria Different-Phenotype (%) [11]: 14% | Population Mitotic Cells (%) [11]: 12% | Population Normal (%) [11]: 96% | Population Pyknosed Nuclei (%) [11]: 22% | Population Tubulin-Different-Phenotype (%) [11]: 62% | Total Cell Count [11]: 144 | Population Apoptotic (%) [12]: 52% | Population Fragmented Nuclei (%) [12]: 32% | Population Healthy Nuclei (%) [12]: 50% | Population Hoechst High Intensity Objects (%) [12]: 4% | Population Membrane Permeable-Phenotype (%) [12]: 12% | Population Mitochondria Different-Phenotype (%) [12]: 9% | Population Mitotic Cells (%) [12]: 47% | Population Normal (%) [12]: 95% | Population Pyknosed Nuclei (%) [12]: 16% | Population Tubulin-Different-Phenotype (%) [12]: 76% | Total Cell Count [12]: 134
